Measurements from different studies.
Each line is one published result; the experiments were not run side by side.
Mc1r: Melanocyte-stimulating hormone receptor (Mc1r, Mus musculus, UniProt Q01727)
PSMB8: Proteasome subunit beta type-8 (PSMB8, Homo sapiens, UniProt P28062)

Structure (SMILES) | target | assay | conditions | measurement | result
CCCCN1CCC(COC(=O)c2ccc(N)c(OCF)c2)CC1 | Muscarinic acetylcholine receptor M3 (CHRM3, Homo sapiens, UniProt P20309) | cell-free assay, radioligand |  | Ki | 1380 nM
CSCC[C@H](N)C(=O)NCC(=O)N[C@@H](Cc1c[nH]cn1)C(=O)N[C@@H](Cc1ccccc1)C(=O)N[C@@H](CCCNC(=N)N)C(=O)N[C@@H](Cc1c[nH]c2ccccc12)C(=O)N[C@@H](CC(=O)O)C(=O)N[C@@H](CCCNC(=N)N)C(=O)N[C@@H](Cc1ccccc1)C(=O)NCC(=O)O | Mc1r | reporter gene, agonist |  | EC50 | 1590 nM
Cc1ncc(C(=O)N[C@@H](CC2CCC3CCCCC3C2)C(=O)N[C@@H](CC(C)C)C(=O)N[C@H](/C=C/S(C)(=O)=O)Cc2ccc(CN)cc2)s1 (stereo partly drawn) | PSMB8 | enzyme activity, inhibitor | lysate | IC50 | > 10 µM
CSCC[C@H](NC(=O)[C@@H](NC(=O)[C@@H](N)Cc1ccc(O)cc1)C(C)C)C(=O)NCC(=O)N[C@@H](Cc1c[nH]cn1)C(=O)N[C@@H](Cc1ccccc1)C(=O)N[C@@H](CCCNC(=N)N)C(=O)N[C@@H](Cc1c[nH]c2ccccc12)C(=O)N[C@@H](CC(=O)O)C(=O)O | Mc1r | reporter gene, agonist |  | EC50 | 430 nM
CC[C@H](C)[C@H](NC(=O)[C@H](CO)NC(=O)[C@H](Cc1ccc(O)cc1)NC(=O)[C@H](CC(=O)O)NC(=O)[C@H](CO)NC(=O)[C@@H](NC(=O)[C@H](Cc1ccccc1)NC(=O)[C@@H](NC(=O)CNC(=O)[C@H](CCC(=O)O)NC(=O)[C@H](C)NC(=O)[C@@H](N)Cc1ccc(O)cc1)[C@@H](C)O)[C@@H](C)CC)C(=O)N[C@@H](C)C(=O)N[C@@H](CCSC)C(=O)N[C@@H](CC(=O)O)C(=O)N[C@@H](CCCCN)C(=O)N[C@H](C(=O)N[C@@H](Cc1c[nH]cn1)C(=O)N[C@@H](CCC(N)=O)C(=O)N[C@@H](CCC(N)=O)C(=O)N[C@@H](CC(=O)O)C(=O)N[C@@H](Cc1ccccc1)C(=O)N[C@H](C(=O)N[C@@H](CC(N)=O)C(=O)N[C@@H](Cc1c[nH]c2ccccc12)C(=O)N[C@@H](CC(C)C)C(=O)N[C@@H](CC(C)C)C(=O)N[C@@H](C)C(=O)N[C@@H](CCC(N)=O)C(=O)N[C@@H](CCCCN)C(=O)NCC(=O)N[C@@H](CCCCN)C(=O)N[C@@H](CCCCN)C(=O)N[C@@H](CC(N)=O)C(=O)N[C@@H](CC(=O)O)C(=O)N[C@@H](Cc1c[nH]c2ccccc12)C(=O)N[C@@H](CCCCN)C(=O)N[C@@H](Cc1c[nH]cn1)C(=O)N[C@@H](CC(N)=O)C(=O)N[C@H](C(=O)N[C@H](C(=O)N[C@@H](CCC(N)=O)C(=O)O)[C@@H](C)O)[C@@H](C)CC)C(C)C)[C@@H](C)CC | Glucagon receptor (GCGR, Homo sapiens, UniProt P47871) | reporter gene, agonist, luciferase |  | EC50 | > 1000 nM
Cc1ncc(C(=O)N[C@@H](CC(C)C)C(=O)N[C@@H](CC(C)C)C(=O)N[C@H](/C=C/S(C)(=O)=O)Cc2ccc(CN)cc2)s1 | PSMB8 | enzyme activity, inhibitor | lysate | IC50 | > 10 µM
N=C(N)NCCC[C@H](N)C(=O)N[C@@H](Cc1ccccc1)C(=O)NCC(=O)O | Mc1r | reporter gene, agonist |  | EC50 | > 100000 nM
CN1CCN(c2ccc(Nc3ncc4cc(C#N)c(=O)n(C5CCCC5)c4n3)cc2)CC1 | Dual specificity tyrosine-phosphorylation-regulated kinase 1B (DYRK1B, Homo sapiens, UniProt Q9Y463) | enzyme activity, inhibitor |  | IC50 | 0.238 µM
CCOc1ccc2c(-c3cc(C)nc(Nc4cc(OC)cc(C(F)(F)F)c4)n3)cnn2n1 | Dual specificity tyrosine-phosphorylation-regulated kinase 1A (DYRK1A, Homo sapiens, UniProt Q13627) | enzyme activity, inhibitor |  | IC50 | > 10 µM
